Results published in ChEMBL document CHEMBL3612047, “Synthesis, antiproliferative activity and possible mechanism of action of novel 2-acetamidobenzamides bearing the 2-phenoxy functionality” (Bioorg Med Chem, 2015).
Activity calls are given as the source filed them. The rule behind the calls is not given here.

What was measured:
K562 [1] = experiment: Growth inhibition of human K562 cells incubated for 24 hrs by trypan blue dye exclusion assay; format: functional, cell-based; details: K562, 24 h
Method in brief: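 K562 cells, about 2 × 10⁵ cells/mL, precultured 24 h, then exposed 24 h to a range of compound concentrations. Viable cells counted by hemocytometer with trypan blue exclusion to derive IC₅₀.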

K562 [2] = experiment: Selectivity index, ratio of IC50 for human HuDe cells to IC50 human K562 cells
Method in brief: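 Index taken as the ratio of HuDe to K562 IC₅₀. For K562: about 2 × 10⁵ cells/mL, compounds added at graded concentrations, viable count by trypan blue exclusion with a hemocytometer after 24 h. For HuDe primary epidermal cells: 2 × 10⁴ cells/mL, drugs or 0.1% DMSO added 24 h after seeding, MTT read at 570 nm (690 nm blank) after 72 h.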

[3] = Growth inhibition of human NCI60 cells assessed as cell growth level at 10 uM by NCI standard protocol based method; format: functional; parameters: scale not given: the % may be the effect or the level left
Method in brief: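 NCI 60-cell-line screen (leukemia, lung, colon, melanoma, renal, ovarian, brain, breast, prostate) run to the NCI standard protocol. Single high dose of 10⁻⁵ M, read as growth percent. Mean graph midpoint is the arithmetic mean over all lines tested.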

CCRF-CEM = experiment: Growth inhibition of human CCRF-CEM cells by NCI standard protocol based method; format: functional
Method in brief: (§1)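 NCI full 60-cell-line panel, 5-dose assay to the NCI standard protocol. GI₅₀ is the molar concentration inhibiting 50% net cell growth. Mean graph midpoint is averaged over all lines; where the effect is not reached, the highest tested concentration is used.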

HL-60(TB) = experiment: Growth inhibition of human HL-60(TB) cells by NCI standard protocol based method; format: functional
Method in brief: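 Tested in the NCI 60-cell-line screen under its standard protocol. A single-dose prescreen was run at 10⁻⁵ M, then a five-dose assay. GI50 is the molar concentration that inhibits net cell growth by 50%.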

[4] = Growth inhibition of human MOLT4 cells by NCI standard protocol based method; format: functional; details: MOLT-4; method in brief: as §1
[5] = Growth inhibition of human RPMI8226 cells by NCI standard protocol based method; format: functional; details: RPMI-8226; method in brief: as §1
SR = experiment: Growth inhibition of human SR cells by NCI standard protocol based method; format: functional
Method in brief: (§2)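 NCI 60-cell-line screen, standard NCI protocol. Single high dose of 10⁻⁵ M first, then a 5-dose assay across the full panel. Reported as GI₅₀, TGI and LC₅₀, the molar concentrations giving 50% net growth inhibition, total growth inhibition and 50% net cell death. Where an effect was not reached, the highest tested concentration was used.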

A549 = experiment: Growth inhibition of human A549/ATCC cells by NCI standard protocol based method; format: functional; method in brief: as §1
HOP-62 = experiment: Growth inhibition of human HOP62 cells by NCI standard protocol based method; format: functional; method in brief: as §1
[6] = Growth inhibition of human HOP92 cells by NCI standard protocol based method; format: functional; details: HOP-92; method in brief: as §1
NCI-H23 = experiment: Growth inhibition of human NCI-H23 cells by NCI standard protocol based method; format: functional; method in brief: as §1
NCI-H322M = experiment: Growth inhibition of human NCI-H322M cells by NCI standard protocol based method; format: functional; method in brief: as §1
NCI-H460 = experiment: Growth inhibition of human NCI-H460 cells by NCI standard protocol based method; format: functional; method in brief: as §1
NCI-H522 = experiment: Growth inhibition of human NCI-H522 cells by NCI standard protocol based method; format: functional; method in brief: as §1
[7] = Growth inhibition of human COLO205 cells by NCI standard protocol based method; format: functional; details: COLO 205; method in brief: as §1
[8] = Growth inhibition of human HCC2998 cells by NCI standard protocol based method; format: functional; details: HCC 2998; method in brief: as §1
HCT-116 = experiment: Growth inhibition of human HCT116 cells by NCI standard protocol based method; format: functional; method in brief: as §1
HCT-15 = experiment: Growth inhibition of human HCT15 cells by NCI standard protocol based method; format: functional; method in brief: as §1
HT-29 = experiment: Growth inhibition of human HT-29 cells by NCI standard protocol based method; format: functional; method in brief: as §1
KM12 = experiment: Growth inhibition of human KM12 cells by NCI standard protocol based method; format: functional; method in brief: as §1
SF-268 = experiment: Growth inhibition of human SF268 cells by NCI standard protocol based method; format: functional; method in brief: as §1
SNB-19 = experiment: Growth inhibition of human SNB19 cells by NCI standard protocol based method; format: functional; method in brief: as §2
[9] = Growth inhibition of human LOXIMVI cells by NCI standard protocol based method; format: functional; details: LOX IMVI; method in brief: as §1
M14 = experiment: Growth inhibition of human M14 cells by NCI standard protocol based method; format: functional; method in brief: as §1
SK-MEL-2 = experiment: Growth inhibition of human SK-MEL-2 cells by NCI standard protocol based method; format: functional; method in brief: as §1
SK-MEL-5 = experiment: Growth inhibition of human SK-MEL-5 cells by NCI standard protocol based method; format: functional; method in brief: as §1
UACC-257 = experiment: Growth inhibition of human UACC257 cells by NCI standard protocol based method; format: functional; method in brief: as §2
UACC-62 = experiment: Growth inhibition of human UACC62 cells by NCI standard protocol based method; format: functional; method in brief: as §2
IGROV-1 = experiment: Growth inhibition of human IGROV1 cells by NCI standard protocol based method; format: functional; method in brief: as §1
OVCAR-3 = experiment: Growth inhibition of human OVCAR3 cells by NCI standard protocol based method; format: functional; method in brief: as §1
OVCAR-5 = experiment: Growth inhibition of human OVCAR5 cells by NCI standard protocol based method; format: functional; method in brief: as §1
OVCAR-8 = experiment: Growth inhibition of human OVCAR8 cells by NCI standard protocol based method; format: functional; method in brief: as §1
SK-OV-3 = experiment: Growth inhibition of human SKOV3 cells by NCI standard protocol based method; format: functional; method in brief: as §2
A498 = experiment: Growth inhibition of human A498 cells by NCI standard protocol based method; format: functional; method in brief: as §1
ACHN = experiment: Growth inhibition of human ACHN cells by NCI standard protocol based method; format: functional; method in brief: as §1
CAKI-1 = experiment: Growth inhibition of human CAKI-1 cells by NCI standard protocol based method; format: functional; method in brief: as §1
TK-10 = experiment: Growth inhibition of human TK10 cells by NCI standard protocol based method; format: functional; method in brief: as §2
UO-31 = experiment: Growth inhibition of human UO31 cells by NCI standard protocol based method; format: functional; method in brief: as §2
PC-3 = experiment: Growth inhibition of human PC3 cells by NCI standard protocol based method; format: functional; method in brief: as §1
DU-145 = experiment: Growth inhibition of human DU145 cells by NCI standard protocol based method; format: functional; method in brief: as §1
MCF7 = experiment: Growth inhibition of human MCF7 cells by NCI standard protocol based method; format: functional; method in brief: as §1
MDA-MB-231 = experiment: Growth inhibition of human MDA-MB-231 cells by NCI standard protocol based method; format: functional; method in brief: as §1
MDA-MB-468 = experiment: Growth inhibition of human MDA-MB-468 cells by NCI standard protocol based method; format: functional; method in brief: as §1
[10] = Growth inhibition of human NCI60 cells by NCI standard protocol based method; format: functional; details: for TGI: read-out: pTGI (converted); method in brief: as §1
K562 [11] = experiment: Induction of mitotic arrest in human K562 cells; format: functional, cell-based
T47D = experiment: Growth inhibition of human T47D cells by NCI standard protocol based method; format: functional; method in brief: as §2

COc1ccc(NC(=O)COc2ccccc2)c(C(N)=O)c1
IC50 (K562 [1]): 1.1 µM | Ratio IC50 (K562 [2]): 856.28 | Activity [3]: 25.81% | GI50 (CCRF-CEM): 0.487 µM | GI50 (HL-60(TB)): 0.34 µM | GI50 [4]: 2 µM | GI50 [5]: 1.17 µM | GI50 (SR): 0.392 µM | GI50 (A549): 0.908 µM | GI50 (HOP-62): 1.01 µM | GI50 [6]: 0.414 µM | GI50 (NCI-H23): 1.38 µM | GI50 (NCI-H322M): 2.1 µM | GI50 (NCI-H460): 0.484 µM | GI50 (NCI-H522): 1.19 µM | GI50 [7]: 0.487 µM | GI50 [8]: 2.34 µM | GI50 (HCT-116): 0.518 µM | GI50 (HCT-15): 0.432 µM | GI50 (HT-29): 0.388 µM | GI50 (KM12): 0.388 µM | GI50 (SF-268): 2.42 µM | GI50 (SNB-19): 3.2 µM | GI50 [9]: 0.869 µM | GI50 (M14): 0.514 µM | GI50 (SK-MEL-2): 0.611 µM | GI50 (SK-MEL-5): 1.68 µM | GI50 (UACC-257): > 100 µM | GI50 (UACC-62): 1.05 µM | GI50 (IGROV-1): 4.75 µM | GI50 (OVCAR-3): 0.375 µM | GI50 (OVCAR-5): 5.4 µM | GI50 (OVCAR-8): 3.13 µM | GI50 (SK-OV-3): 2.99 µM | GI50 (A498): 0.304 µM | GI50 (ACHN): 2.25 µM | GI50 (CAKI-1): 0.721 µM | GI50 (TK-10): 23.8 µM | GI50 (UO-31): 8.72 µM | GI50 (PC-3): 0.464 µM | GI50 (DU-145): 1.87 µM | GI50 (MCF7): 0.497 µM | GI50 (MDA-MB-231): 2.03 µM | GI50 (MDA-MB-468): 0.345 µM | GI50 [10]: 0.891 µM | LC50 [10]: 97.7 µM | TGI [10]: 49 µM | Activity (K562 [11]): Active

NC(=O)c1cc(I)ccc1NC(=O)COc1ccccc1
IC50 (K562 [1]): 0.16 µM | Ratio IC50 (K562 [2]): 1987.5 | Activity [3]: 24.31% | GI50 (CCRF-CEM): 0.382 µM | GI50 (HL-60(TB)): 0.339 µM | GI50 [4]: 1.1 µM | GI50 [5]: 0.553 µM | GI50 (SR): 0.221 µM | GI50 (A549): 0.732 µM | GI50 (HOP-62): 0.824 µM | GI50 [6]: 1.5 µM | GI50 (NCI-H23): 0.657 µM | GI50 (NCI-H322M): 0.705 µM | GI50 (NCI-H460): 0.425 µM | GI50 (NCI-H522): 0.63 µM | GI50 [7]: 0.353 µM | GI50 [8]: 2.95 µM | GI50 (HCT-116): 0.517 µM | GI50 (HCT-15): 0.253 µM | GI50 (HT-29): 0.349 µM | GI50 (KM12): 0.308 µM | GI50 (SF-268): 0.934 µM | GI50 (SNB-19): 0.913 µM | GI50 [9]: 0.822 µM | GI50 (M14): 0.389 µM | GI50 (SK-MEL-2): 0.463 µM | GI50 (SK-MEL-5): 0.533 µM | GI50 (UACC-257): 41.7 µM | GI50 (UACC-62): 0.701 µM | GI50 (IGROV-1): 1.37 µM | GI50 (OVCAR-3): 0.321 µM | GI50 (OVCAR-5): 1.68 µM | GI50 (OVCAR-8): 0.904 µM | GI50 (SK-OV-3): 3.17 µM | GI50 (A498): 1.02 µM | GI50 (ACHN): 1.32 µM | GI50 (CAKI-1): 0.519 µM | GI50 (TK-10): 8.11 µM | GI50 (UO-31): 2.87 µM | GI50 (PC-3): 0.428 µM | GI50 (DU-145): 0.444 µM | GI50 (MCF7): 0.23 µM | GI50 (MDA-MB-231): 1.28 µM | GI50 (T47D): 0.556 µM | GI50 (MDA-MB-468): 0.351 µM | GI50 [10]: 0.692 µM | LC50 [10]: 89.1 µM | TGI [10]: 35.5 µM | Activity (K562 [11]): Active
